Measured values taken from PMC6225502 (Journal of Clinical Oncology, 2018).

What was measured:
[1] = pembrolizumab monotherapy reference data set; cited from earlier work
[2] = Safety and tolerability: treatment-related adverse events; type: in vivo, human
Summary of the method: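 Patients receiving ≥1 dose of oral epacadostat twice daily plus IV pembrolizumab every 3 weeks were assessed on day 1 of every cycle, at end of treatment and during follow-up. Liver function tests were run weekly for the first 6 weeks. AEs were graded per CTCAE v4.0 and summarized descriptively.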

[3] = type: in vivo, human
Summary of the method: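 Adults with advanced solid tumors took oral epacadostat 25, 50 or 100 mg twice daily with IV pembrolizumab 2 mg/kg every 3 weeks, or 300 mg twice daily with 200 mg every 3 weeks, in 3 + 3 + 3 escalation. Expansion cohorts of up to nine received 50, 100 or 300 mg with 200 mg. DLTs were protocol-specified AEs within the first 6 weeks. RP2D was set by expansion tolerability.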

[4] = Plasma pharmacokinetics of epacadostat; type: in vivo, human
[5] = tested on: IDO1; assay: Pharmacokinetic-based projected IDO1 inhibition; set-up: species or system human
[6] = patients with advanced cancers; cited from earlier work
[7] = tested on: IDO1; settings: doses ≥ 100 mg twice per day; ref [1][6]; cited from earlier work
[8] = epacadostat 100 mg twice per day + pembrolizumab
[9] = epacadostat 300 mg twice per day + pembrolizumab

## pembrolizumab
[1]
  Treatment-emergent antipembrolizumab antibody rate: 2.1%

## NS(=O)(=O)NCCNc1nonc1C(=NO)Nc1ccc(F)c(Br)c1 [Epacadostat]
[2]; [8]
  Rate of AEs of special interest: 6%
  Rate of grade 3/4 TRAEs: 28%
  Rate of treatment-related dose interruptions: 22%
  Rate of treatment-related dose reductions: 11%
[2]; [9]
  Rate of AEs of special interest: 30%
  Rate of grade 3/4 TRAEs: 35%
  Rate of treatment-related dose interruptions: 45%
  Rate of treatment-related dose reductions: 35%
[3]; epacadostat 100 mg twice per day + pembrolizumab (15 patients)
  DLTs observed: grade 3 AST increased/grade 2 ALT increased and grade 2 nervous system disorder occurred in one patient each
[3]; plus pembrolizumab 200 mg every 3 weeks
  Recommended phase II dose (RP2D) of epacadostat: 100 mg twice per day
[4]; 25 to 300 mg twice per day + pembrolizumab
  Dose dependence of plasma exposures (AUC and Cmax): increased in an approximately dose-proportional manner
[4]; across doses
  Time of maximum observed plasma concentration: approximately 2 hours
[5]; all patients who received epacadostat ≥ 100 mg twice per day
  Average concentrations at steady state relative to the IC50 associated with optimal target inhibition: exceeded the IC50
[5]; epacadostat 100 mg twice per day
  Patients who achieved a minimum IDO1 inhibition of ≥ 50%: the majority of patients
[5]; epacadostat 100 mg twice per day or 300 mg twice per day
  Patients projected to have achieved ≥ 50% time-averaged IDO1 inhibition: all patients
[5]; steady state, all epacadostat doses
  Patients projected to have achieved ≥ 50% time-averaged IDO1 inhibition: > 90%
[6]
  Tolerability of single-agent epacadostat: well tolerated
[7]
  Inhibition of IDO1 activity and kynurenine levels: provide optimal inhibition of IDO1 activity and normalization of kynurenine levels
